Assay outcomes from PubChem.
Ab BasE inh: blocks the Acinetobacter baumannii siderophore enzyme BasE; inhibition, % (no concentration beside the values); hit rate 0.1% among 84,000; purified BasE, fluorescence polarization binding displacement; AID 485350; in the data active means inhibition above about 25%, passing the limit was not always enough
LANA-nucl inh: LANA-nucleosome interaction inhibition. FITC-LANA1-23 / chicken nucleosome fluorescence polarization; hits give low values. hit rate 0.3% among 51,000. z-score (concentration not given with the values);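 active means both repeat wells score below -2 in polarization z-score versus plate sample wells, excluding overly bright wells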
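test system = FITC-LANA peptide and chicken nucleosomes | amount = 240 nM purified chicken nucleosomes (480 nM peptide binding sites), final | reagent = 50 nM FITC-LANA1-23 probe | medium = TEN-BT buffer, pH 7.5 | doses = single compound addition by pin transfer, 100 nL per well | timing = 10–45 min, room temperature | detection = fluorescence polarization | repeats = duplicate plates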
A number is an active result; ! = repeats disagree. The full list was thinned out, with hits kept by preference.

How did Cc1ccc(NC(=O)CNC(=O)Cn2cnc3ccccc3c2=O)cc1F do in these assays?
Ab BasE inh: inactive; LANA-nucl inh: inactive

Results for CC1(C)CC(=O)c2cc(C#N)c(SCc3ccccc3)nc2C1 ?
Ab BasE inh: inactive

How did O=c1c(O)c(-c2ccc(O)c(O)c2)oc2cc(O)cc(O)c12 do in these assays?
Ab BasE inh: 29!; LANA-nucl inh: inactive

Results for COC(=O)c1ccccc1S(=O)(=O)Nc1ccc2nc(C)sc2c1 ?
Ab BasE inh: inactive

Results for O=S(=O)(/C=C/c1ccccc1)NC1CCCCC1 ?
Ab BasE inh: inactive

How did COC(=O)c1c(N)oc2c(-c3ccc(C)cc3)c3c(C(=O)OC)c(N)oc3cc12 do in these assays?
Ab BasE inh: inactive; LANA-nucl inh: inactive

How did COC(=O)c1ccc(C(=S)NCC(OC)OC)cc1 do in these assays?
Ab BasE inh: inactive

What do the screens show for `Cc1cccc2[nH]ncc12`?
Ab BasE inh: 24.7; LANA-nucl inh: inactive

What do the screens show for `O=C1c2ccccc2C(=O)N1Cc1cc(=O)n2ccsc2n1`?
Ab BasE inh: inactive

What do the screens show for `Cc1cc(N2CCCC2)ccc1/C=C/C1=CCN(C)CC1`?
Ab BasE inh: inactive; LANA-nucl inh: -4.1

Results for COC(=O)C1=CNC=C(C(=O)OC)C1c1ccc(Cl)cc1 ?
Ab BasE inh: inactive; LANA-nucl inh: inactive

How did N#CC1=C(N)C(C#N)(C#N)C(c2ccco2)C2CN(Cc3ccccc3)CC=C12 (stereo not drawn) do in these assays?
Ab BasE inh: inactive; LANA-nucl inh: -5.42

Results for CCOC(=O)C1CCN(CN2C(=O)C3(SCC(=O)N3c3cccc(Cl)c3)c3ccccc32)CC1 (stereo not drawn) ?
Ab BasE inh: inactive; LANA-nucl inh: inactive

How did CCCn1c(N)c(C(=O)COC(=O)c2ccc(C)c(NC(=O)c3ccco3)c2)c(=O)[nH]c1=O do in these assays?
Ab BasE inh: inactive

How did Cc1ccc2cnn(CC(=O)NCCN3CCOCC3)c2c1 do in these assays?
Ab BasE inh: inactive; LANA-nucl inh: inactive

How did Cc1cccc(OCC(=O)NC2CCCC2)c1 do in these assays?
Ab BasE inh: 29; LANA-nucl inh: inactive

What do the screens show for `Cn1c(=O)c(C(=O)CNc2ccc(S(=O)(=O)N3CCCC3)cc2)c(N)n(Cc2ccccc2)c1=O`?
Ab BasE inh: inactive

What do the screens show for `O=C(c1cccc2ccccc12)N1CCOCC1`?
Ab BasE inh: inactive

What do the screens show for `CCCN1c2ccccc2S(=O)(=O)c2ccccc21`?
Ab BasE inh: inactive; LANA-nucl inh: inactive

Results for O=C(COc1nc2ccccc2s1)N1N=CCC1c1ccccc1 (stereo not drawn) ?
Ab BasE inh: inactive; LANA-nucl inh: inactive

What do the screens show for `O=C1c2cccc3c(N4CCCCC4)ccc(c23)C(=O)N1c1ccccn1`?
Ab BasE inh: inactive; LANA-nucl inh: -6.18

How did COc1ccc(-c2csc(/C(C#N)=C(\O)CSc3nccn3C)n2)cc1OC do in these assays?
Ab BasE inh: 30.9

How did Cc1nonc1NC(=O)CSc1ccccn1 do in these assays?
Ab BasE inh: 57.3; LANA-nucl inh: inactive

What do the screens show for `CN1CC=C2C(C#N)=C(N)C(C#N)(C#N)C(Cc3ccccc3)C2C1` (stereo not drawn)?
Ab BasE inh: inactive; LANA-nucl inh: inactive

How did O=c1cc(-c2ccc(O)c(O)c2)oc2cc(O)cc(O)c12 do in these assays?
Ab BasE inh: inactive; LANA-nucl inh: inactive

What do the screens show for `CCN(CC)C(=O)c1cccc(NC(=O)c2cc(-c3ccco3)nc3ccccc23)c1`?
Ab BasE inh: inactive

Results for CS(=O)c1scc(-c2ccc(Cl)cc2)c1C#N (stereo not drawn) ?
Ab BasE inh: 29; LANA-nucl inh: inactive

How did O=C(O)c1cc(-c2ccccc2)nc2c1cnn2Cc1ccncc1 do in these assays?
Ab BasE inh: 99.1

How did C=CCn1c(C)c(/C=C/C2=CCN(C)CC2)c2ccccc21 do in these assays?
Ab BasE inh: inactive; LANA-nucl inh: inactive

How did COc1cccc(N2CCN(S(=O)(=O)c3ccc(CN4C(=O)c5cccnc5C4=O)s3)CC2)c1 do in these assays?
Ab BasE inh: inactive; LANA-nucl inh: inactive

How did CCN1CC=C2C(C#N)=C(N)C(C#N)(C#N)C(C)C2C1 (stereo not drawn) do in these assays?
Ab BasE inh: inactive; LANA-nucl inh: -2.5

How did CCCCC/C=C\C/C=C\CCCCCCCC(=O)O[C@@H](CO)COC(=O)CCCCCCCCCCCCCCCCC do in these assays?
Ab BasE inh: inactive; LANA-nucl inh: inactive

Results for CCc1cc(C(=O)Cc2cnn(-c3ccccc3)c2)c(O)cc1OC ?
Ab BasE inh: inactive

What do the screens show for `Cc1ccc(OCC(=O)NC2CCC(C)CC2)cc1C` (stereo not drawn)?
Ab BasE inh: inactive

What do the screens show for `CCOC(=O)/C(C#N)=C\c1cc2ccc(OC)cc2[nH]c1=O`?
Ab BasE inh: inactive; LANA-nucl inh: -4.5

How did CN1C/C(=N\S(=O)(=O)c2ccccc2)N(C)C1=O do in these assays?
Ab BasE inh: inactive; LANA-nucl inh: inactive

How did O=C1N/C(=N/N=C\c2[nH]ncc2Br)SC1c1ccccc1 (stereo not drawn) do in these assays?
Ab BasE inh: 27; LANA-nucl inh: inactive

What do the screens show for `Cc1cc(C(=O)Nc2ccc(S(N)(=O)=O)cc2)no1`?
Ab BasE inh: inactive; LANA-nucl inh: inactive

How did Cc1ccc(C)n1-c1ccc(C(=O)O)cc1O do in these assays?
Ab BasE inh: 46.7; LANA-nucl inh: inactive

What do the screens show for `CCN(CC)S(=O)(=O)c1ccc(C(=O)OC(C)C(=O)NC2CCCCC2)cc1` (stereo not drawn)?
Ab BasE inh: inactive
